Assay results of several laboratories.
Each line is one published result; the experiments were not run side by side.

c1ccc(-c2nc(N3CCC(c4ccccn4)C3)c3ccccc3n2)nc1 (centres unmarked) — Tmax (female BALB/c mouse; plasma; oral; 50 mg/kg): 1.3 h
COc1nc(-c2cc(C)c(N[C@@H](C)c3cc(F)cc(F)c3)nn2)ccc1-n1cnc(C)c1 — Tmax (male CD-1 mouse; plasma; oral; 5 mg/kg; single dose): 1 h
COc1cc(/C=C/C(=O)CC(=O)/C=C/c2ccc(O)c(OC)c2)ccc1O — Tmax (HPLC; Swiss mouse; plasma; oral; 2 g/kg): 2 h
CNCCN(C)c1cc(C#N)cc(CCc2cc(C)cc(N)n2)c1 — Tmax (male BALB/c mouse; brain; oral; 10 mg/kg): 4 h
COC(=O)CN(CCCc1ccccc1)CC(=O)N[C@@H](Cc1c[nH]cn1)c1nc(C)no1 — Tmax (male C57BL/6 mouse; plasma; intraperitoneal; 30 mg/kg): 0.167 h
C=CC(=O)N1CC2CC(n3nc(-c4ccc(C(=O)Nc5ccccn5)cc4)c4c(N)ncnc43)CC2C1 (centres unmarked) — Tmax (SCID mouse; plasma; oral; 3 mg/kg): 0.25 h
Cc1c(-c2cc3ccccc3n2Cc2ccc(F)cc2)nc2cc(C(=O)N3CCC[C@@H](N)C3)ccn12 — Tmax (male BALB/c mouse; plasma; oral; 10 mg/kg): 0.5 h
COc1ccc(C[C@@H](C(=O)NO)n2cc(CNS(=O)(=O)c3ccc(-c4ccccc4)s3)nn2)cc1 — Tmax (female CD-1 mouse; plasma; intraperitoneal; 50 mg/kg): 0.333 h
Cc1ccc(NC(=O)c2ccc(CN3CCN(C)CC3)cc2)cc1Nc1nccc(-c2cncc(-c3oncc3C)c2)n1 — Tmax (male C57BL/6 mouse; brain; oral; 100 mg/kg/day): 2 h
COc1ccc(C(O)COc2ccc(-c3csc(-c4ccc(OCC(O)c5ccc(OC)c(OC)c5)cc4)n3)cc2)cc1OC (centres unmarked) — Tmax (C57BL/6 mouse; plasma; oral; 10 mg/kg): 1 h
CC=Cc1ccc(O)c(OC)c1 — Tmax (mouse; lung; intranasal; 100 mg/kg): 0.0833 h
CN1C(=O)c2ccccc2[S@+]([O-])c2ccc(C(=O)NCCc3cccs3)cc21 — Tmax (male C57BL/6 mouse; plasma; intraperitoneal; 30 mg/kg; single dose): 0.25 h
COc1ccc2nccc(N3CCc4c(cc(Cn5ccnc5)cc4-c4cn(C)nc4C(F)(F)F)C3=O)c2c1 — Tmax (male CD-1 mouse; plasma; oral; 50 mg/kg): 1.3 h
NC(=O)c1cc(Oc2ccc(NC(=O)Nc3ccc(Cl)c(C(F)(F)F)c3)c(F)c2)cc[n+]1[O-] — Tmax (mouse; plasma; oral; 10 mg/kg; single dose): 7.5 h
Cc1ccc2cncc(N3CCc4c(cc(Cn5ccnc5)cc4-c4cn(C)nc4C(F)(F)F)C3=O)c2c1 — Tmax (male CD-1 mouse; plasma; oral; 50 mg/kg): 1.3 h
CSc1cc(Oc2ccnc3[nH]c(=O)cnc23)ccc1NC(=O)Nc1cc(C(C)(C)C)nn1-c1ccccc1 — Tmax (BALB/c mouse; plasma; intravenous; 2 mg/kg): 1 h
CC(C)(C)c1ccc(O)c(CN(Cc2cc(C(C)(C)C)ccc2O)C2CCC(NC(N)=O)CC2)c1 (centres unmarked) — Tmax (male C57BL/6 mouse; plasma; oral; 10 mg/kg; single dose): 0.5 h
